We go through nine molecules from ChEMBL document CHEMBL3044834, “Novel protoporphyrinogen oxidase inhibitors: 3H-pyrazolo[3,4-d][1,2,3]triazin-4-one derivatives” (J Agric Food Chem, 2008).

Common to all, as to format: functional
Assay [1] concerns Brassica rapa subsp. oleifera. Nature of the assay: Herbicidal activity against Brassica rapa subsp. oleifera assessed as inhibition of fresh weed plant weight at 1500 g/ha using pre-emergence treatment protocol.
Assay [2] relates to Amaranthus retroflexus. Put plainly: Herbicidal activity against Amaranthus retroflexus assessed as inhibition of fresh weed plant weight at 1500 g/ha using pre-emergence treatment protocol.
For assay [3], the system named is Amaranthus retroflexus. Nature of the assay: Herbicidal activity against Amaranthus retroflexus assessed as inhibition of fresh weed plant weight at 1500 g/ha using post-emergence treatment protocol. A digest of the protocol:
(§1)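 Test compounds made up as emulsions by dissolving in 100 µL N,N-dimethylformamide, then adding a little Tween 20 and water. For post-emergence, weed seedlings at one leaf and one stem were sprayed at the same rates as the pre-emergence test. Fresh weight was recorded 15 days after treatment and expressed as percent inhibition versus controls. All treatments were run in triplicate.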

Assay [4] relates to Echinochloa crus-galli. Put plainly: Herbicidal activity against Echinochloa crus-galli (barnyard grass) assessed as inhibition of fresh weed plant weight at 1500 g/ha using pre-emergence treatment protocol.
Assay [5] deals with Digitaria sanguinalis. Put plainly: Herbicidal activity against Digitaria sanguinalis (hairy crabgrass) assessed as inhibition of fresh weed plant weight at 1500 g/ha using pre-emergence treatment protocol.
Assay [6] concerns Echinochloa crus-galli. Put plainly: Herbicidal activity against Echinochloa crus-galli (barnyard grass) assessed as inhibition of fresh weed plant weight at 1500 g/ha using post-emergence treatment protocol. A digest of the protocol: as §1
Assay [7] deals with Brassica rapa subsp. oleifera. Put plainly: Herbicidal activity against Brassica rapa subsp. oleifera assessed as inhibition of fresh weed plant weight at 1500 g/ha using post-emergence treatment protocol. A digest of the protocol: as §1
For assay [8], the system named is Digitaria sanguinalis. Put plainly: Herbicidal activity against Digitaria sanguinalis (hairy crabgrass) assessed as inhibition of fresh weed plant weight at 1500 g/ha using post-emergence treatment protocol. A digest of the protocol:
as §1

Regarding `CCOc1cc(-n2nnc3c(cnn3C)c2=O)c(F)cc1Cl`, the inhibition at 1500 g/ha in assay [1] was determined as 29.8%; with Amaranthus retroflexus [2], 0%; in the assay with Amaranthus retroflexus [3], 70.6%; with Echinochloa crus-galli [4], 12.4%; with Digitaria sanguinalis [5], 0%; in the assay on Echinochloa crus-galli [6], 20.2%. In addition, the inhibition at 1500 g/ha in assay [7] came out at 21.5%; in the assay on Digitaria sanguinalis [8], 0%.

With `CCCCOc1cc(-n2nnc3c(cnn3C)c2=O)c(F)cc1Cl`, the inhibition at 1500 g/ha in assay [1] came to 4.8%; in the assay on Amaranthus retroflexus [2], 0%; in the assay on Amaranthus retroflexus [3] it was 16.6%; in the assay on Echinochloa crus-galli [4] it was 0%; with Digitaria sanguinalis [5], 0%; in the assay on Echinochloa crus-galli [6], 0%. Also, the inhibition at 1500 g/ha in assay [7] amounted to 16.1%; with Digitaria sanguinalis [8], 0%.

Turning to `CCCCCOc1cc(-n2nnc3c(cnn3C)c2=O)c(F)cc1Cl`, the inhibition at 1500 g/ha in assay [1] stood at 13.9%; in the assay with Amaranthus retroflexus [2], 0%; in the assay with Amaranthus retroflexus [3] it was 23.2%; with Echinochloa crus-galli [4], 1.1%; with Digitaria sanguinalis [5], 0%; with Echinochloa crus-galli [6], 15.3%. The values for the inhibition at 1500 g/ha (in assay [7]; in the assay with Digitaria sanguinalis [8]) were 6.1% and 0%, respectively.

Turning to `Cn1ncc2c(=O)n(-c3cc(OC/C=C/Cl)c(Cl)cc3F)nnc21`, the inhibition at 1500 g/ha was determined as 0% in assay [1]; 0% in the assay with Amaranthus retroflexus [2]; 14% in the assay on Amaranthus retroflexus [3]; 9.7% with Echinochloa crus-galli [4]; 1.4% in the assay with Digitaria sanguinalis [5]; 11.1% with Echinochloa crus-galli [6]. The inhibition at 1500 g/ha in assay [7] worked out at 2.9%; in the assay with Digitaria sanguinalis [8] it was 0%.

Regarding `C=C(Cl)COc1cc(-n2nnc3c(cnn3C)c2=O)c(F)cc1Cl`, the inhibition at 1500 g/ha in assay [1] came to 0%; with Amaranthus retroflexus [2], 11%; in the assay with Amaranthus retroflexus [3], 54.1%; in the assay on Echinochloa crus-galli [4], 15.9%; with Digitaria sanguinalis [5], 0%; in the assay with Echinochloa crus-galli [6] it was 31.1%. Also, the inhibition at 1500 g/ha (in assay [7]; in the assay on Digitaria sanguinalis [8]) was 0% each time.

As to `Cn1ncc2c(=O)n(-c3cc(OCC#N)c(Cl)cc3F)nnc21`, the inhibition at 1500 g/ha in assay [1] amounted to 0%; in the assay with Amaranthus retroflexus [2], 40.5%; in the assay on Amaranthus retroflexus [3], 100%; with Echinochloa crus-galli [4], 17.5%; with Digitaria sanguinalis [5], 2.3%; in the assay on Echinochloa crus-galli [6], 32.6%. The inhibition at 1500 g/ha is 31.3% in assay [7] and 0% with Digitaria sanguinalis [8].

Consider `COCCOCOc1cc(-n2nnc3c(cnn3C)c2=O)c(F)cc1Cl`, for which the inhibition at 1500 g/ha in assay [1] was 0%; with Amaranthus retroflexus [2], 51.8%; in the assay on Amaranthus retroflexus [3], 74.9%; in the assay on Echinochloa crus-galli [4], 5.6%; in the assay on Digitaria sanguinalis [5] it was 2.3%; in the assay with Echinochloa crus-galli [6], 43.6%. Moreover, the inhibition at 1500 g/ha was determined as 28% in assay [7] and 0% with Digitaria sanguinalis [8].

As to `Cn1ncc2c(=O)n(-c3cc(O)c(Cl)cc3F)nnc21`, the inhibition at 1500 g/ha was found to be 0% in assay [1]; 23.7% with Amaranthus retroflexus [2]; 25.1% in the assay with Amaranthus retroflexus [3]; 3.5% with Echinochloa crus-galli [4]; 0% in the assay on Digitaria sanguinalis [5]; 13.2% with Echinochloa crus-galli [6]. Further, the values for the inhibition at 1500 g/ha (in assay [7]; in the assay with Digitaria sanguinalis [8]) were 27.9% and 9.2%, respectively.

On to `COc1cc(-n2nnc3c(cnn3C)c2=O)c(F)cc1Cl`, for which the inhibition at 1500 g/ha came to 0% in assay [1]; 40.5% with Amaranthus retroflexus [2]; 37.5% in the assay on Amaranthus retroflexus [3]; 11.3% in the assay on Echinochloa crus-galli [4]; 0% with Digitaria sanguinalis [5]; 1% in the assay on Echinochloa crus-galli [6]. Further, the inhibition at 1500 g/ha in assay [7] is 28.3%; in the assay on Digitaria sanguinalis [8], 20.6%.

Usually inhibition stands for the relative decrease from the control value, in per cent.
